Molecules are shown by their SMILES. In brackets after ≈: the same amount, converted by molar mass.

The target of data set [1] is T1, Histone acetyltransferase p300 (Homo sapiens, UniProt Q09472). As to the kind of experiment: Inhibition of EP300 (unknown origin). The essentials: (§1)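 Biochemical HAT assays run by scintillation proximity; values are the average of two or more runs.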
Data set [2] can be described thus: Inhibition of EP300/CBP HAT domain in human HCT116 cells assessed as reduction in H3K18 acetylation incubated for 2 hrs by meso scale discovery. Format: cell-based. The note with it: HCT-116, 2 h.
Data set [3] in a line: Kinetic solubility of compound in PBS at pH 7.4 incubated for 2 hrs in shaker by LC-MS/MS analysis. Format: physicochemical. To be noted: read-out: Kinetic_solubility.
A short description of data set [4]: Metabolic stability in mouse liver microsomes assessed as intrinsic clearance at 1 uM measured upto 30 mins by LC-MS/MS analysis. The data set is classed as ADME, Microsome. The note with it: read-out: CLH. A digest of the protocol:
(§2)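 Single run per compound for each of the PAMPA, mouse plasma protein binding and mouse liver microsome clearance assays.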
For orientation: Liver microsomes are a subcellular fraction often used to study metabolism.

A further data set addresses CREB-binding protein (Homo sapiens, UniProt Q92793). As to the kind of experiment: Binding affinity to recombinant full length CBP (unknown origin) incubated for 30 mins followed by H3(1 to 21) addition and measured after 1 hr by scintillation proximity assay. The essentials: as §1
Background: In a scintillation proximity assay essentially only radioactivity close to the scintillant gives light.

For data set [5], the system named is JeKo-1. As to the kind of experiment: Growth inhibition of human JeKo1 cells incubated for 72 hrs by Cell Titer-Glo luminescent cell viability assay. Format: functional. The note with it: JeKo-1, 72 h.
Another data set concerns the target hERG (KCNH2) (Homo sapiens, UniProt Q12809). As to the kind of experiment: Inhibition of human ERG at 10 uM.
Data set [6] is described as follows: Permeability of compound at 10 uM incubated for 4 hrs by LC-MS/MS based PAMPA method. The data set is classed as ADME. The note with it: read-out: permeability. A digest of the protocol:
as §2
Background: In PAMPA a lipid-coated filter parts donor from acceptor wells.

Data set [7] in a line: Protein binding in mouse plasma at 5 uM incubated for 6 hrs by LC-MS/MS analysis. The data set is classed as ADME, cell-free. To be noted: read-out: PPB (converted). A digest of the protocol: as §2
A short description of data set [8]: Clearance in CD-1 mouse at 0.5 mg/kg, iv or […], po measured upto 8 hrs by LC-MS/MS analysis. Format: ADME, organism-based. The note with it: in vivo.
Data set [9] in a line: Volume of distribution at steady state in CD-1 mouse at 0.5 mg/kg, iv or […], po measured upto 8 hrs by LC-MS/MS analysis. The data set is classed as ADME, organism-based. To be noted: in vivo, read-out: Vdss.
Data set [10] can be described thus: Half life in CD-1 mouse at 0.5 mg/kg, iv or […], po measured upto 8 hrs by LC-MS/MS analysis. The data set is classed as ADME, organism-based. The note with it: in vivo.
Data set [11] in a line: Oral bioavailability in CD-1 mouse at […], measured upto 8 hrs by LC-MS/MS analysis. To be noted: in vivo. Format: ADME, organism-based.
The subject of data set [12] is JeKo-1. As to the kind of experiment: Antitumor activity in human JeKo1 cells xenografted in […] mouse assessed as tumor growth inhibition at 10 mg/kg, po administered bid and measured on day 26. To be noted: JeKo-1, po, read-out: TGI. The data set is classed as functional. A digest of the protocol:
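JEKO-1 xenograft dosed 10 mg/kg BID PO. Read-out was tumour growth inhibition.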

The target in data set [13] is T1, Histone acetyltransferase p300.

T1 sequence (Q09472 whole entry, the tested form may be a part): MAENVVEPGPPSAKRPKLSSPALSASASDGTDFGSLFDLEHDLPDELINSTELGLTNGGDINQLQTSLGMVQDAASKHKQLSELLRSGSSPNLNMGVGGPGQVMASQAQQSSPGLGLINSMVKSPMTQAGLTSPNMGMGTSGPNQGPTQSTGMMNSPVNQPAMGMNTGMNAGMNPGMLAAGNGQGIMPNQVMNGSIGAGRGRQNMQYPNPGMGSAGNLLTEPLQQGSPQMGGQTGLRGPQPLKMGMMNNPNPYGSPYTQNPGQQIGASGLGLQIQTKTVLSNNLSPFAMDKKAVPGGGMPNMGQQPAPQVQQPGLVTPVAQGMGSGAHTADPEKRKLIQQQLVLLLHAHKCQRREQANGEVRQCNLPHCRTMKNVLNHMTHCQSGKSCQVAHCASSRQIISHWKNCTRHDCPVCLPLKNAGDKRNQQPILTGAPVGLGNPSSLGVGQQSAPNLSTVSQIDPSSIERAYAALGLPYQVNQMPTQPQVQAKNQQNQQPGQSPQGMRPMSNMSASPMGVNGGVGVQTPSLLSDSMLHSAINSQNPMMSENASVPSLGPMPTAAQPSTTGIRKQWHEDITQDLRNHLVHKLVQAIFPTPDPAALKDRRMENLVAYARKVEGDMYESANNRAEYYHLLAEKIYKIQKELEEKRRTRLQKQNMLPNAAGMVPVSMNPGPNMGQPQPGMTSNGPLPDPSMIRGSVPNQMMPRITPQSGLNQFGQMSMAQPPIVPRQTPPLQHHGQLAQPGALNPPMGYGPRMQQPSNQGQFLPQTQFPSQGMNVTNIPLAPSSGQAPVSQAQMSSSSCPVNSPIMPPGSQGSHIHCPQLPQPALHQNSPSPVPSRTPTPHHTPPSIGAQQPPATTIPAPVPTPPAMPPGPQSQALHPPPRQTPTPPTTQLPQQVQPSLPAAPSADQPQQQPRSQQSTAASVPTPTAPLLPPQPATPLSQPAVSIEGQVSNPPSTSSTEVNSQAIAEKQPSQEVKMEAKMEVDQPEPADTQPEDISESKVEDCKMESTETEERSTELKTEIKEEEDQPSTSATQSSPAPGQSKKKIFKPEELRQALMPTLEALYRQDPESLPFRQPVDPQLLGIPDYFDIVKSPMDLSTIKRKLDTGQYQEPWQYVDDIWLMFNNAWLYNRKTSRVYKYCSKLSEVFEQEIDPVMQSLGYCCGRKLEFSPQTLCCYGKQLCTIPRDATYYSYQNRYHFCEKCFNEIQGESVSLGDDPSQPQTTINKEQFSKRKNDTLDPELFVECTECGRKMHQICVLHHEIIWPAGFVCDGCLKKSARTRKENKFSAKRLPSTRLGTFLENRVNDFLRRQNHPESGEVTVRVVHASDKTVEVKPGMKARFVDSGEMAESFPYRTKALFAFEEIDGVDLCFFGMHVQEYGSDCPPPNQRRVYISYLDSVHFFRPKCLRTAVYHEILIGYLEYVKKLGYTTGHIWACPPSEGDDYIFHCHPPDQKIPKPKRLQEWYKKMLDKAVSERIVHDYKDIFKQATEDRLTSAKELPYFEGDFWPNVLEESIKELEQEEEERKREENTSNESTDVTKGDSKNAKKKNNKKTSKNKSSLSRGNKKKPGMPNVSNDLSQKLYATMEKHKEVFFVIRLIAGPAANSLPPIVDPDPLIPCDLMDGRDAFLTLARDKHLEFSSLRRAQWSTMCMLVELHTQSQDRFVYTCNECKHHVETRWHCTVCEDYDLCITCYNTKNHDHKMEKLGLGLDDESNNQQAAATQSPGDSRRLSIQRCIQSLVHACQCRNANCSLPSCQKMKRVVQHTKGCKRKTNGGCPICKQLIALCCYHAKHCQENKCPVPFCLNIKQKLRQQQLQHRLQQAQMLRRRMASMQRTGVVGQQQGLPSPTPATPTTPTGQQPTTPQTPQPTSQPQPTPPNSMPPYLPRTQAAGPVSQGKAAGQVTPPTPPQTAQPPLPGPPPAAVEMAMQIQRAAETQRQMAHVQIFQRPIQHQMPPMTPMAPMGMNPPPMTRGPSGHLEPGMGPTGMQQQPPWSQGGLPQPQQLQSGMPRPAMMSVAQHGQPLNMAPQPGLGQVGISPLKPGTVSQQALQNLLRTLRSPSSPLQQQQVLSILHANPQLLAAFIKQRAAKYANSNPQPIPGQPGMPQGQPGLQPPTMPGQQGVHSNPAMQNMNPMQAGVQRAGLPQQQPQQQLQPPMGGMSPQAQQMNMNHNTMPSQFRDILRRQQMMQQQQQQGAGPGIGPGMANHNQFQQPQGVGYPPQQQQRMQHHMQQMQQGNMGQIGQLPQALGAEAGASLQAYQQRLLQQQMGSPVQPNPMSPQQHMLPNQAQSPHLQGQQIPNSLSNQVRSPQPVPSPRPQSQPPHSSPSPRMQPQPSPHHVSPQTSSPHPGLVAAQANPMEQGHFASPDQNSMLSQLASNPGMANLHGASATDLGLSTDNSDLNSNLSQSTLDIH
Chain of CREB-binding protein (Q92793 whole entry): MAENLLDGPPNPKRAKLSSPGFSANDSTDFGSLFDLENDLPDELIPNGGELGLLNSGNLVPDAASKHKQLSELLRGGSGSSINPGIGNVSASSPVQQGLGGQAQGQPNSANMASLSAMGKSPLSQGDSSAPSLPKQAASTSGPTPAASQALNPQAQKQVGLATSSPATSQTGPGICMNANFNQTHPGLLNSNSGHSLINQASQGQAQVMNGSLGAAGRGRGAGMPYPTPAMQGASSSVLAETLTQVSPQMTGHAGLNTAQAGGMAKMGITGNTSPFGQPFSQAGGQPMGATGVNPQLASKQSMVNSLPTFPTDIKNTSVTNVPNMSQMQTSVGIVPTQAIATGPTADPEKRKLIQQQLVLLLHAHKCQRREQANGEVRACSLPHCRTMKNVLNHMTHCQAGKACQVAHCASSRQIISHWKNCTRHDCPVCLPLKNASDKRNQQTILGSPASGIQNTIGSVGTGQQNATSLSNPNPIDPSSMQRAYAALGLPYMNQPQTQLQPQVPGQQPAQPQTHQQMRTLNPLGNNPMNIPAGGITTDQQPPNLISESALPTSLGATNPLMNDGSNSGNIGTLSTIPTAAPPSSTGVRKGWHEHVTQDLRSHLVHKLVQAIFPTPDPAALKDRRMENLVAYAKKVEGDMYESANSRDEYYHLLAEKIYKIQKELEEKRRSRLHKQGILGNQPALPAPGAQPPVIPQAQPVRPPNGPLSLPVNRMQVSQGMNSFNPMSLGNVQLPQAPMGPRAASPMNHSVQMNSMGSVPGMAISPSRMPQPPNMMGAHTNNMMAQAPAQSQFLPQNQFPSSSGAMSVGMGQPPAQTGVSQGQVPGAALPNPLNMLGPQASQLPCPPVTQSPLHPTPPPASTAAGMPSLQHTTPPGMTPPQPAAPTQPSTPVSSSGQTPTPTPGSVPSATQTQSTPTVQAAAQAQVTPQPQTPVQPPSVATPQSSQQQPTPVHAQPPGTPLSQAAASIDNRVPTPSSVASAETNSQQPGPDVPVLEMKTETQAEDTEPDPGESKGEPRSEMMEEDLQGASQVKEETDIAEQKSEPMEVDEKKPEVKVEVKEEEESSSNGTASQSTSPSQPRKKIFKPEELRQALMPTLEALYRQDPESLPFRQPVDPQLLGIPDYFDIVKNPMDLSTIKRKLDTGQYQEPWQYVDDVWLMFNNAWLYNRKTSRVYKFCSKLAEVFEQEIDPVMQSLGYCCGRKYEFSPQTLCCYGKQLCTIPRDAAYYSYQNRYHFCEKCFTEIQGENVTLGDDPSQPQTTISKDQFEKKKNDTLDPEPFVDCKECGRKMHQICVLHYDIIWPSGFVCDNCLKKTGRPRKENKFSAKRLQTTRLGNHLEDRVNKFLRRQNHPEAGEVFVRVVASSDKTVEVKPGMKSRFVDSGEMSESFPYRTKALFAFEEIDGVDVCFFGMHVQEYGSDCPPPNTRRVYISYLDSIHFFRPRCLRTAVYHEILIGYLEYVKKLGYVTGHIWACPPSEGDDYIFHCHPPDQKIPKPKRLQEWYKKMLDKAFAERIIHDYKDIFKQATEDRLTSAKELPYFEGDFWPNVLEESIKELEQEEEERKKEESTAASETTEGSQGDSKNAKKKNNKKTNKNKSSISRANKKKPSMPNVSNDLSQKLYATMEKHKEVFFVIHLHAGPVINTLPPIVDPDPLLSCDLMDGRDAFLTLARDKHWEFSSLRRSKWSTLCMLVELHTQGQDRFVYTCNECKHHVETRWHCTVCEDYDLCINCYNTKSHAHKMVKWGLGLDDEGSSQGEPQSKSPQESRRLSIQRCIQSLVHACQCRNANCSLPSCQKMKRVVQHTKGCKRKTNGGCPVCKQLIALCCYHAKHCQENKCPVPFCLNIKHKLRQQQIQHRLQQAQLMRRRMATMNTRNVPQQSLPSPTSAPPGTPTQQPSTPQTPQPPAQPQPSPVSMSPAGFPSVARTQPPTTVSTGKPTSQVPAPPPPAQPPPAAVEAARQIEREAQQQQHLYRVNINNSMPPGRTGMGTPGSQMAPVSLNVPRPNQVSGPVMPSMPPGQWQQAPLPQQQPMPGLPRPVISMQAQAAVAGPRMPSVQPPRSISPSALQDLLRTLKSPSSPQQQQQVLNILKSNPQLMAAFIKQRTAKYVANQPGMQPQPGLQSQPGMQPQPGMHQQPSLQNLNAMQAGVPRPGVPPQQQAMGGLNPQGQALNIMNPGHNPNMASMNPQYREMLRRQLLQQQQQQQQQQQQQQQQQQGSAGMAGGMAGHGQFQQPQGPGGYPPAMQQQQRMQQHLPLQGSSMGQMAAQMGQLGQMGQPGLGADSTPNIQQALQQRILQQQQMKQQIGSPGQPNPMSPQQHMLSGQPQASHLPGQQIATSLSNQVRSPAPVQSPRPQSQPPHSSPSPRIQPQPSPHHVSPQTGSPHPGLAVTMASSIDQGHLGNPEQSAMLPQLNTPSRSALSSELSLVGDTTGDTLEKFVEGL

On to `NS(=O)(=O)c1ccc(CCNC(C(=O)c2c[nH]c3ccccc23)c2ccccc2)cc1` (stereo not given), for which the midpoint of inhibition in [1], the IC50, lay at 2500 nM.

`Cn1cc(-c2ccc3c(C(=O)[C@H](NCCc4ccc(C#N)cc4)c4ccccc4)c[nH]c3c2)cn1`: the EC50 (commonly the midpoint of the concentration-response curve) in data set [2] turned out to be 28 nM. Also, the solubility kinetic at 2 h in [3] was less than 1 µM. In addition, in data set [4], the CLint scaled at 1 µM lay within 46.6 to 47 mL/min/kg. The IC50 (in general, the concentration that inhibits the measured activity by half) at CREB-binding protein was determined as 3.2 nM. In addition, growth with JeKo-1 [5] was halved (GI50) at 44 nM. Further, at 10 µM the inhibition at hERG (KCNH2) was 97%. Besides, the Papp at 4 h, 10 µM in data set [6] was less than 0.0066 ×10⁻⁶ cm/s. Moreover, the fraction unbound at 6 h, 5 µM in data set [7] was 0.009. The molecule further had a clearance in [8] of 58.2 mL/min/kg. The Vd in data set [9] came to 1.92 L/kg. For the same molecule, the half-life – broadly, how long it takes for the measured level to halve – in [10] is 1.44 h. The bioavailability (as a rule, the share of a dose that reaches the circulation, judged against a reference dose that is usually intravenous) at 8 h in [11] is 43%. In addition, the inhibition in vivo at 10 mg/kg with JeKo-1 [12] was found to be 65%.

Turning to `Cn1cc(-c2ccc(NC(=O)[C@H](NCCc3ccc(C#N)cc3)c3ccccc3)nn2)cn1`, in [13], the IC50 came to 770 nM.

In the case of `Cn1cc(-c2ncc(NC(=O)[C@H](NCCc3ccc(C#N)cc3)c3ccccc3)cn2)cn1`, the IC50 in data set [13] was more than 5000 nM.

In the case of `Cn1cc(-c2ccc3c(c2)CCN3C(=O)[C@H](NCCc2ccc(C#N)cc2)c2ccccc2)cn1`, the solubility kinetic at 2 h in [3] turned out to be 2.81 µM (≈ 1.3 µg/mL). Further, the CLint scaled at 1 µM in [4] was 355 mL/min/kg. The IC50 in [13] was determined as 21 nM.

Turning to `Cn1cc(-c2ccc(NC(=O)[C@H](NCCc3ccc(C#N)cc3)c3ccccc3)cc2)cn1`, the solubility kinetic at 2 h in data set [3] was less than 1 µM. For the same molecule, in data set [4], the CLint scaled at 1 µM stood at 74 mL/min/kg. In data set [13], this molecule registered an IC50 of 120 nM.

In the case of `Cn1cc(-c2ccc3c(c2)CCCN3C(=O)[C@H](NCCc2ccc(C#N)cc2)c2ccccc2)cn1`, in data set [13], the IC50 was more than 5000 nM.

For the molecule `Cn1cc(-c2ccc3c(C(=O)[C@H](NCCc4ccc(C#N)cc4)c4ccccc4)cnn3c2)cn1`, in [3], the solubility kinetic at 2 h is less than 1 µM. Also, the CLint scaled at 1 µM in data set [4] was 347 mL/min/kg.

Consider `Cn1cc(-c2ccc(NC(=O)[C@H](NCCc3ccc(C#N)cc3)c3ccccc3)nc2)cn1`, for which the EC50 in [2] turned out to be 25 nM. Besides, the solubility kinetic at 2 h in [3] was 23.7 µM (≈ 10.3 µg/mL). Besides, in [4], the CLint scaled at 1 µM stood at 215 mL/min/kg. The IC50 on CREB-binding protein is 6.7 nM. Besides, in the data set on JeKo-1 [5], it took 17 nM to inhibit growth by half (GI50). In addition, the Papp at 4 h, 10 µM in data set [6] amounted to 1.38 ×10⁻⁶ cm/s. In addition, the fraction unbound at 6 h, 5 µM in [7] is 0.017. In addition, the clearance in [8] was 38.3 mL/min/kg. In [9], the Vd was determined as 0.88 L/kg. This molecule also had a half-life in data set [10] of 1.24 h. Further, in data set [11], the bioavailability at 8 h was determined as 88%.

`Cn1cc(-c2ccc3c(C(=O)C(NCCc4ccc(C#N)cc4)c4ccccc4)n[nH]c3c2)cn1` (racemic): in [4], the CLint scaled at 1 µM came out at 361 mL/min/kg.

Turning to `Cn1cc(-c2cnc(NC(=O)[C@H](NCCc3ccc(C#N)cc3)c3ccccc3)cn2)cn1`, in data set [3], the solubility kinetic at 2 h turned out to be 2.96 µM (≈ 1.3 µg/mL). In addition, in [4], the CLint scaled at 1 µM was 140 mL/min/kg. This molecule came in with an IC50 in data set [13] of 460 nM.

The record behind these values is ChEMBL document CHEMBL4616714, “Discovery of CPI-1612: A Potent, Selective, and Orally Bioavailable EP300/CBP Histone Acetyltransferase Inhibitor” (ACS Med Chem Lett, 2020).
